Experimental data published in publication PMC3213326 (Molecular cancer therapeutics, 2011).

Columns and labels:
KLF5 [1] = experiment: Western blot of endogenous KLF5 levels in IEC-6 cells; type: cell-based, rat; settings: wide range of concentrations
[2] = tested on: KM12 colon cancer cell line; experiment: NCI-60 panel screen, KM12; type: cell-based, human; settings: 10 µM, cell line highly expressing KLF5
DLD-1 cells = experiment: Cell viability assay; type: cell-based, human; settings: 48 h; for effect on proliferation of DLD-1 cells: various concentrations
Procedure, shortened: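 DLD-1 cells were plated at 10⁴ per well in 96-well plates. They were dosed at once with increasing concentrations of test compound in DMSO (final 0.4%) or with DMSO alone. After 48 h, viability was read by Cell-Titer Glo luminescence. The DMSO control was set to 100%. Runs were done in triplicate, and IC50 came from a nonlinear sigmoidal dose-response fit.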

[3] = tested on: NCI-60 panel of human cancer cell lines; experiment: NCI-60 panel screen; type: cell-based; settings: 10 µM
EGR1 = experiment: Western blot of EGR1 in DLD-1 cells; type: cell-based, human; settings: DLD-1, 10 µM, 24 h
Procedure, shortened: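 DLD-1 cells were seeded at 2 × 10⁵ per well in 1 ml medium. At 24 h after seeding they were given test compound in DMSO or DMSO alone for 24 h. Lysates were made in Laemmli buffer, separated by polyacrylamide gel electrophoresis and transferred to nitrocellulose. Membranes were probed with rabbit anti-EGR1, and scanned films were quantified by densitometry.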

leukemia cell lines = experiment: NCI-60 panel screen, leukemia lines; type: cell-based, human; settings: 10 µM
KLF5 [4] = experiment: Western blot of endogenous KLF5 protein levels in DLD-1 cells; type: cell-based, human; settings: 24 h; for effect on endogenous KLF5 levels: DLD-1, 10 µM
Procedure, shortened: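 DLD-1 cells were seeded at 2 × 10⁵ per well in 1 ml medium. At 24 h after seeding they were treated with 5 or 10 µM test compound in DMSO, or with DMSO alone, for 24 h. Cells were lysed in Laemmli buffer, run on polyacrylamide gel and transferred to nitrocellulose. Blots were probed with rabbit polyclonal anti-KLF5 (residues 95–111) and mouse monoclonal anti-β-actin, and scanned films were quantified by densitometry.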

SMILES	effect on endogenous KLF5 levels in IEC-6 cells (KLF5 [1])	effect on proliferation of DLD-1 cells (DLD-1 cells)	effect on EGR1 (EGR1)	effect on endogenous KLF5 levels (KLF5 [4])	other results
CC1=CCCC2(C)C(CCC2(O)CN(CCc2cccs2)S(=O)(=O)c2cccs2)c2ccc(cc2C(=O)Cc2c(F)cccc2Cl)CC(O)CC1 (stereo not shown) [compound 4395011]	neither CIDs 4395011 nor 5951923 reduced endogenous KLF5 levels				
CN(C(=O)COC(=O)/C=C/c1cccc([N+](=O)[O-])c1)C1CCS(=O)(=O)C1 (stereo not shown) [CID 5951923]	neither CIDs 4395011 nor 5951923 reduced endogenous KLF5 levels	inhibited proliferation of DLD-1 cells in a dose-dependent manner	downregulated EGR1		inhibition of KM12 colon cancer cell line [2]: poor inhibition; potency of inhibition in NCI-60 panel [3]: potency was weak; inhibition of leukemia cell lines (leukemia cell lines): inhibition in a number of leukemia cell lines
C[C@@H]1O[C@@H](O[C@H]2C[C@@H](O)[C@]3(CO)[C@H]4[C@H](O)C[C@]5(C)[C@@H](C6=CC(=O)OC6)CC[C@]5(O)[C@@H]4CC[C@]3(O)C2)[C@H](O)[C@H](O)[C@H]1O [compound 439501]		inhibited proliferation of DLD-1 cells in a dose-dependent manner			IC50 (DLD-1 cells; read-out: IC50 for DLD-1 proliferation (cell viability), Cell-Titer Glo): 46 nM; inhibitory effect on KLF5 levels relative to the other three tested compounds (KLF5 [4]; DLD-1, 5 and 10 µM): more pronounced
CN(C(=O)CNC(=O)/C=C/c1cccc(Cl)c1)C1CCS(=O)(=O)C1 (stereo not shown) [compound 46931043]				similarly affect KLF5 protein levels	
CN(C(=O)CNC(=O)/C=C/c1cccc([N+](=O)[O-])c1)C1CCS(=O)(=O)C1 (stereo not shown) [compound 46931037]			downregulated EGR1	similarly affect KLF5 protein levels	
